Test results taken from ChEMBL document CHEMBL3045304, “Sesquiterpene lactones with potential use as natural herbicide models. 2. guaianolides” (2000).
Active and inactive are the calls of the source. The rule behind the calls is not given here.

Columns and labels:
[1] = tested on: Allium cepa; experiment: Inhibition of hypocotyl length of Allium cepa cv. Valenciana (onion) at 0.1 mM or 1 mM after 5 days relative to untreated control; format: functional
[2] = tested on: Lactuca sativa; experiment: Inhibition of root length of Lactuca sativa cv. Roman (lettuce) at 0.1 mM or 1 mM after 5 days relative to untreated control; format: functional
How it was run: (§1)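 Lettuce and tomato seeds, 25 per dish on filter paper, received 5 mL test solution. Incubation was 5 days in the dark at 25 °C, with four replicates per concentration. Solutions were made at 10^-3 or 10^-4 M in 10 mM MES, diluted serially, and adjusted to pH 6.0. Parallel controls were run. Results are % difference from control.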

[3] = tested on: Solanum lycopersicum; experiment: Inhibition of root length of Solanum lycopersicum cv. Tres Cantos (tomato) at 0.1 mM or 1 mM after 5 days relative to untreated control; format: functional; how it was run: as §1
[4] = tested on: Triticum aestivum; experiment: Stimulation of root length of Triticum aestivum cv. Cortex (wheat) at 0.1 mM or 1 mM after 5 days relative to untreated control; format: functional
How it was run: (§2)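 Wheat: 10 seeds per dish on filter paper with 5 mL test solution, 5 days in the dark at 25 °C, 10 replicates per concentration. Stock test solutions were 10^-3 or 10^-4 M in 10 mM MES, with lower levels made by dilution, all at pH 6.0. Parallel controls were run. Output is % difference from control.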

[5] = tested on: Lactuca sativa; experiment: Stimulation of hypocotyl length of Lactuca sativa cv. Roman (lettuce) at 0.1 mM or 1 mM after 5 days relative to untreated control; format: functional; how it was run: as §1
[6] = tested on: Triticum aestivum; experiment: Inhibition of hypocotyl length of Triticum aestivum cv. Cortex (wheat) at 0.1 mM or 1 mM after 5 days relative to untreated control; format: functional; how it was run: as §2
[7] = tested on: Solanum lycopersicum; experiment: Stimulation of root length of Solanum lycopersicum cv. Tres Cantos (tomato) at 0.1 mM or 1 mM after 5 days relative to untreated control; format: functional; how it was run: as §1
[8] = tested on: Lepidium sativum; experiment: Stimulation of root length of Lepidium sativum at 0.1 mM or 1 mM after 5 days relative to untreated control; format: functional
[9] = tested on: Allium cepa; experiment: Inhibition of germination of Allium cepa cv. Valenciana (onion) at 0.1 mM or 1 mM after 5 days relative to untreated control; format: functional
[10] = tested on: Triticum aestivum; experiment: Inhibition of root length of Triticum aestivum cv. Cortex (wheat) at 0.1 mM or 1 mM after 5 days relative to untreated control; format: functional; how it was run: as §2
[11] = tested on: Triticum aestivum; experiment: Inhibition of germination of Triticum aestivum cv. Cortex (wheat) at 0.1 mM or 1 mM after 5 days relative to untreated control; format: functional; how it was run: as §2
[12] = tested on: Solanum lycopersicum; experiment: Inhibition of hypocotyl length of Solanum lycopersicum cv. Tres Cantos (tomato) at 0.1 mM or 1 mM after 5 days relative to untreated control; format: functional; how it was run: as §1
[13] = tested on: Allium cepa; experiment: Stimulation of germination of Allium cepa cv. Valenciana (onion) at 0.1 mM or 1 mM after 7 days relative to untreated control
[14] = tested on: Allium cepa; experiment: Inhibition of root length of Allium cepa cv. Valenciana (onion) at 0.1 mM or 1 mM after 5 days relative to untreated control; format: functional
[15] = tested on: Allium cepa; experiment: Stimulation of root length of Allium cepa cv. Valenciana (onion) at 0.1 mM or 1 mM after 5 days relative to untreated control; format: functional
[16] = tested on: Lactuca sativa; experiment: Inhibition of hypocotyl length of Lactuca sativa cv. Roman (lettuce) at 0.1 mM or 1 mM after 5 days relative to untreated control; format: functional; how it was run: as §1
[17] = tested on: Lepidium sativum; experiment: Inhibition of germination of Lepidium sativum at 0.1 mM or 1 mM after 5 days relative to untreated control; format: functional
[18] = tested on: Solanum lycopersicum; experiment: Inhibition of germination of Solanum lycopersicum cv. Tres Cantos (tomato) at 0.1 mM or 1 mM after 5 days relative to untreated control; format: functional; how it was run: as §1
[19] = tested on: Solanum lycopersicum; experiment: Stimulation of germination of Solanum lycopersicum cv. Tres Cantos (tomato) at 0.1 mM or 1 mM after 5 days relative to untreated control; format: functional; how it was run: as §1
[20] = tested on: Triticum aestivum; experiment: Stimulation of germination of Triticum aestivum cv. Cortex (wheat) at 0.1 mM or 1 mM after 5 days relative to untreated control; format: functional; how it was run: as §2
[21] = tested on: Allium cepa; experiment: Stimulation of hypocotyl length of Allium cepa cv. Valenciana (onion) at 0.1 mM or 1 mM after 5 days relative to untreated control; format: functional
[22] = tested on: Lactuca sativa; experiment: Stimulation of root length of Lactuca sativa cv. Roman (lettuce) at 0.1 mM or 1 mM after 5 days relative to untreated control; format: functional; how it was run: as §1
[23] = tested on: Solanum lycopersicum; experiment: Stimulation of hypocotyl length of Solanum lycopersicum cv. Tres Cantos (tomato) at 0.1 mM or 1 mM after 5 days relative to untreated control; format: functional; how it was run: as §1
[24] = tested on: Lepidium sativum; experiment: Inhibition of germination of Lepidium sativum at 0.1 mM or 1 mM after 4 days relative to untreated control; parameters: scale not given: the % may be the effect or the level left
[25] = tested on: Triticum aestivum; experiment: Stimulation of hypocotyl length of Triticum aestivum cv. Cortex (wheat) at 0.1 mM or 1 mM after 5 days relative to untreated control; format: functional; how it was run: as §2
[26] = tested on: Lepidium sativum; experiment: Inhibition of hypocotyl length of Lepidium sativum at 0.1 mM or 1 mM after 4 days relative to untreated control
[27] = tested on: Lactuca sativa; experiment: Inhibition of germination of Lactuca sativa cv. Roman (lettuce) at 0.1 mM or 1 mM after 5 days relative to untreated control; format: functional; how it was run: as §1
[28] = tested on: Lactuca sativa; experiment: Stimulation of germination of Lactuca sativa cv. Roman (lettuce) at 0.1 mM or 1 mM after 5 days relative to untreated control; format: functional; how it was run: as §1
[29] = tested on: Lepidium sativum; experiment: Inhibition of root length of Lepidium sativum at 0.1 mM or 1 mM after 4 days relative to untreated control
[30] = tested on: Lepidium sativum; experiment: Stimulation of hypocotyl length of Lepidium sativum at 0.1 mM or 1 mM after 5 days relative to untreated control; format: functional

Row | SMILES | inhibition (INH) [1] [%] | inhibition (INH) [3] [%] | Activity [4] [%] | Activity [5] | inhibition (INH) [6] [%] | Activity [7] [%] | Activity [8] [%] | inhibition [9] | inhibition (INH) [10] [%] | inhibition (INH) [11] | inhibition (INH) [12] [%] | Activity [13] | inhibition (INH) [14] [%] | Activity [15] [%] | inhibition (INH) [17] [%] | Activity [19] | Activity [20] | Activity [21] [%] | Activity [22] | Activity [23] [%] | further results
1 | COc1nc(C)nc(NC(=O)NS(=O)(=O)c2ccccc2OCCCl)n1 [LOGRAN] | >40 | >40 | 20 | >40% | 20 | >40 | >40 | inactive | 20 | 20% | >40 | inactive | >40 | >40 | 20 | inactive | 20% | >40 | >40% | >40 | inhibition (INH) [2]: >40%; inhibition (INH) [16]: >40%; inhibition [18]: inactive; Activity [24]: 20%; Activity [25]: 20%; inhibition (INH) [26]: >40%; inhibition (INH) [27]: >40%; Activity [28]: >40%; inhibition (INH) [29]: >40%; Activity [30]: >40%
2 | C=C1CC[C@H]2C(=C)CC[C@@H]3[C@H](OC(=O)[C@H]3CO)[C@@H]12 | >40 | >40 | 20 | inactive | 20 | >40 | >40 | inactive | 20 | <=20% | >40 | inactive | >40 | >40 | <20 | inactive | <=20% | >40 | 20% | >40 | inhibition (INH) [2]: 20%; inhibition [16]: inactive; inhibition [18]: inactive; Activity [24]: <20%; Activity [25]: 20%; inhibition (INH) [26]: >40%; inhibition (INH) [27]: <20%; Activity [28]: <20%; inhibition (INH) [29]: >40%; Activity [30]: >40%
3 | C=C1[C@@H]2[C@H]3OC(=O)C(=C)[C@@H]3CCC(=C)[C@@H]2C[C@H]1O [ISOZALUZANIN C] | >40 | >40 | >40 | <20% | 20 | >40 | >40 | inactive | >40 | 20% | >40 | inactive | >40 | >40 | >40 | 20% | 20% | >40 | inactive | >40 | inhibition [2]: inactive; inhibition (INH) [16]: <20%; inhibition (INH) [18]: 20%; Activity [24]: >40%; Activity [25]: 20%; inhibition (INH) [26]: >40%; inhibition (INH) [27]: <20%; Activity [28]: <20%; inhibition (INH) [29]: >40%; Activity [30]: >40%
